Test results from ChEMBL document CHEMBL1125742, “(2S)-1-(arylacetyl)-2-(aminomethyl)piperidine derivatives: novel, highly selective kappa opioid analgesics” (J Med Chem, 1991).

What was measured:
[1] = tested on: Mus musculus; experiment: Antinociceptive activity in mouse tail flick test following s.c. administration.; type: functional
Procedure, shortened: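 Mouse tail flick test, D'Amour and Smith procedure as modified by Ling et al., with compound given subcutaneously. ED50 in mg/kg with 95% confidence limits, derived by Finney probit analysis.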

[2] = molecular target: T1, Mu-type opioid receptor (Cavia porcellus, UniProt P97266); experiment: Compound was evaluated for its binding affinity against Opioid receptor mu 1 subtype in guinea pig brain (minus cerebellum) using [3H]-DAGO as radioligand.; type: tissue-based
T1 sequence (P97266 whole entry): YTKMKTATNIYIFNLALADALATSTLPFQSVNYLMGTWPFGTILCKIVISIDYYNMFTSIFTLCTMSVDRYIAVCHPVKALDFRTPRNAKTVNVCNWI
Procedure, shortened: (§1)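 μ sites in fresh guinea pig brain homogenate (minus cerebellum) were labelled with [3H]DAGO for 40 min at 25 °C. Samples were filtered on GF/C, washed with ice-cold Tris buffer, and bound radioactivity counted. Nonspecific binding was set with 10^-6 M naloxone. Ki by Cheng–Prusoff, as the mean of triplicate curves (n = 3 experiments).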

[3] = molecular target: T2, Kappa-type opioid receptor (Cavia porcellus, UniProt P41144); experiment: Compound was evaluated for its binding affinity against Opioid receptor kappa 1 subtype in guinea pig brain (minus cerebellum). using [3H]U-69593 as radioligand.; type: tissue-based
T2 sequence (P41144 whole entry): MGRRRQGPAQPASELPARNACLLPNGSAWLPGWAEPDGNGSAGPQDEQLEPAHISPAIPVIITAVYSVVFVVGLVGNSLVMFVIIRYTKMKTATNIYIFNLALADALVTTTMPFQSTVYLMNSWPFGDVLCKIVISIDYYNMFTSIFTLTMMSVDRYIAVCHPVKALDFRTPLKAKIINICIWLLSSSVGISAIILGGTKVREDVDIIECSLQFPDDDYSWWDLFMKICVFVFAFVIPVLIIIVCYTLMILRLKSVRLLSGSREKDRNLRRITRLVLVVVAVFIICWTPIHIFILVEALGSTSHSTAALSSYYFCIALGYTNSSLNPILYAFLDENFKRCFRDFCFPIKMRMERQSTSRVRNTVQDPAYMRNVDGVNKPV
Procedure, shortened: (§2)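 Fresh guinea pig brain homogenate (cerebellum removed) incubated with κ-selective [3H]U-69593 and competitor for 50 min at 25 °C. Samples were filtered on GF/C, washed and counted by liquid scintillation. Nonspecific binding was set with 10^-6 M naloxone. Ki from Cheng–Prusoff, as the mean of triplicate concentration–response curves (n = 3 experiments).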

[4] = molecular target: T2, Kappa-type opioid receptor; experiment: Displacement of [3H]U-69593 from kappa opioid receptors in guine pig brain (minus cerebellum).; type: tissue-based
[5] = molecular target: T1, Mu-type opioid receptor; experiment: Displacement of [3H]DAGO from mu opioid receptors in guinea pig brain (minus cerebellum).; type: tissue-based; procedure, shortened: as §1
[6] = tested on: Mus musculus; experiment: Compound was evaluated for its antinociceptive activity in the mouse tail flick (MTF) test following subcutaneous administration of 10 mg/kg; type: functional
Procedure, shortened: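 Mouse tail flick test, D'Amour and Smith procedure as modified by Ling et al. A single 10 mg/kg subcutaneous dose was given and the result recorded as % protection.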

[7] = molecular target: T2, Kappa-type opioid receptor; experiment: Compound was evaluated for its binding affinity against Opioid receptor kappa 1 subtype in guinea pig brain (minus cerebellum) using [3H]U-69593 as radioligand.; type: tissue-based; procedure, shortened: as §2
[8] = tested on: Mus musculus; experiment: Compound was evaluated for its antinociceptive activity in the mouse tail flick (MTF) test following peroral administration; type: functional; conditions: po
Procedure, shortened: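 Mouse tail flick test, D'Amour and Smith procedure as modified by Ling et al., with oral (po) dosing. ED50 in mg/kg with 95% confidence limits, derived by Finney probit analysis.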

[9] = molecular target: T1, Mu-type opioid receptor; experiment: Compound was evaluated for its binding affinity against opioid receptor mu subtype in guinea pig brain (minus cerebellum) using [3H]DAGO as radioligand.; type: tissue-based; procedure, shortened: as §1
[10] = Mus musculus, Tail, sc, read-out: ED50

| Structure (SMILES) | ED50 [1, 10] [mg/kg] | Ki [4] [nM] | Ki [5] [nM] | further results |
| --- | --- | --- | --- | --- |
| O=C(Cc1ccc(Cl)c(Cl)c1)N1CCCCC1CN1CCCC1 (configuration not stated) | 0.09 | – | – | Ki [2]: 1860 nM; Ki [3]: 0.53 nM |
| O=C(Cc1cccc(C(F)(F)F)c1)N1CCCCC1CN1CCCC1 (configuration not stated) | 0.38 | 1.07 | > 10000 | – |
| O=C(Cc1ccc(Cl)cc1)N1CCCCC1CN1CCCC1 (configuration not stated) | 0.84 | 1.68 | 5910 | – |
| O=C(Cc1ccc(F)cc1)N1CCCCC1CN1CCCC1 (configuration not stated) | 9.22 | 15.4 | > 10000 | – |
| O=C(Cc1ccc(O)cc1)N1CCCCC1CN1CCCC1 (configuration not stated) | – | 194 | > 10000 | Protection [6]: 0% |
| O=C(Cc1ccc(Br)cc1)N1CCCCC1CN1CCCC1 (configuration not stated) | 0.46 | 0.84 | 2980 | – |
| O=C(Cc1cccc([N+](=O)[O-])c1)N1CCCCC1CN1CCCC1 (configuration not stated) | 0.86 | – | – | – |
| O=C(Cc1ccc(C2CCCCC2)cc1)N1CCCCC1CN1CCCC1 (configuration not stated) | – | 827 | 974 | Protection [6]: 0% |
| O=C(Cc1ccc(Cl)c(Cl)c1)N1CCCCC1CN1CCCCC1 (configuration not stated) | 0.19 | – | – | Ki [2]: 4810 nM; Ki [7]: 0.48 nM |
| CN(C)C[C@@H]1CCCCN1C(=O)Cc1ccc(Cl)c(Cl)c1 | 0.87 | 0.7 | 2160 | – |
| O=C(Cc1ccc(Cl)c(Cl)c1)N1CCCC[C@@H]1CN1CCCC1 | 17.5 | 15.4 | 7110 | – |
| CC(C)(C)c1ccc(CC(=O)N2CCCCC2CN2CCCC2)cc1 (configuration not stated) | 1 | – | – | – |
| Cc1ccc(CC(=O)N2CCCCC2CN2CCCC2)cc1 (configuration not stated) | 3.88 | 3.84 | > 10000 | – |
| CN(C)CC1CCCCN1C(=O)Cc1ccc(Cl)c(Cl)c1 (configuration not stated) | 0.92 | – | – | Ki [2]: 3050 nM; Ki [7]: 1.36 nM |
| O=C(Cc1ccc([N+](=O)[O-])cc1)N1CCCCC1CN1CCCC1 (configuration not stated) | 0.49 | – | – | – |
| CCN(CC)CC1CCCCN1C(=O)Cc1ccc(Cl)c(Cl)c1 (configuration not stated) | 0.77 | 1.28 | 5000 | – |
| Cc1ccc(CC(=O)N2CCCCC2CN2CCCC2)cc1C (configuration not stated) | 2.89 | 1.83 | 5310 | – |
| O=C(Cc1ccccc1C(F)(F)F)N1CCCCC1CN1CCCC1 (configuration not stated) | – | 8.54 | > 10000 | Protection [6]: 60% |
| O=C(Cc1ccc(Cl)c(Cl)c1)N1CCCC[C@H]1CN1CCCC1 | 0.05 | 0.24 | 1560 | ED50 [8]: 0.89 mg/kg |
| O=C(Cc1ccc(C(F)(F)F)cc1)N1CCCCC1CN1CCCC1 (stereo in doubt; 20) | – | 0.78 | 3520 | ED50 [1]: 0.2 mg/kg |
| O=C(Cc1ccc(C(F)(F)F)cc1)N1CCCCC1CN1CCCC1 (stereo in doubt; 21) | 0.11 | 0.57 | 2340 | ED50 [8]: 1.17 mg/kg |
| CC(C1CCCCN1C(=O)Cc1ccc(Cl)c(Cl)c1)N(C)C (stereo in doubt; 37) | 0.38 | 0.6 | 762 | – |
| CC(C1CCCCN1C(=O)Cc1ccc(Cl)c(Cl)c1)N(C)C (stereo in doubt; 38) | – | 1000 | – | Protection [6]: 0%; Ki [9]: > 10000 nM |
| CN1CCCC1C1CCCCN1C(=O)Cc1ccc(Cl)c(Cl)c1 (stereo in doubt; 41) | 0.4 | 0.33 | 464 | – |
| CN1CCCC1C1CCCCN1C(=O)Cc1ccc(Cl)c(Cl)c1 (stereo in doubt; 42) | – | 11.7 | 864 | Protection [6]: 40% |
| CN1CC[C@]23c4c5ccc(O)c4O[C@H]2[C@@H](O)C=C[C@H]3[C@H]1C5 [MORPHINE] | 2.8 | – | – | – |
